The nature of series [1]: Ratio of oxytocic potency to antidiuretic activity in rat. Details: species or system Urine.
Series [2] is described as follows: Oxytocic potency in rat uterus. It counts as functional. An outline of the steps: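 Isolated uterine horns from rats in natural estrus. The standard was given repeatedly until reproducible values were obtained. After the preparation was exposed to an analogue, several further doses of standard were needed before the standard's potency became consistent between analogue injections.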

For series [3], the species on record is Rattus norvegicus. Nature of the series: Vasopressor activity in rat. It counts as ADME, organism-based. As to conditions: in vivo. In short, it runs like this: (§1)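 Pressor and antidiuretic assays run in anesthetized male rats.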
The test system of series [4] is Rattus norvegicus. The experiment in a line: Antidiuretic activity in iv dosed rat. It counts as ADME, organism-based, Urine. The note with it: in vivo. In short, it runs like this: as §1
Series [5] has as its system Gallus gallus. The experiment in a line: Vasodepressor activity in conscious chicken. In kind it is ADME, organism-based. The note with it: in vivo. In short, it runs like this:
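Vasodepressor assay run in conscious chickens.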

We go through six compounds from ChEMBL document CHEMBL3244090, “Combined high oxytocic with negligible antidiuretic and pressor activities in multisubstituted oxytocins” (J Med Chem, 1977).

*1 amine or outer side, *2 acyl side, *3 side chain or, on linkers, in order; H or OH if unused. Where a SMILES comes first, the peptide text is derived from it. Bridges are numbered along the chain shown (N, C = ends). X1 = O=C([C@H](O)CS[*:2])[*:1]

For `CC[C@H](C)[C@@H]1NC(=O)[C@H](Cc2ccc(O)cc2)NC(=O)[C@@H](N)CSSC[C@@H](C(=O)N2CCC[C@H]2C(=O)N[C@@H](CC(C)C)C(=O)NCC(N)=O)NC(=O)[C@H](CC(N)=O)NC(=O)[C@H](CCC(N)=O)NC1=O` [OXYTOCIN], the Ratio in series [1] was 200. Further, the Activity in series [2] stood at 546 U/mg; in series [3] it was 3.1 U/mg; in series [4], 2.7 U/mg; in series [5], 507 U/mg.
The corresponding values for `CC[C@H](C)[C@@H]1NC(=O)[C@H](Cc2ccc(O)cc2)NC(=O)[C@@H](N)CSSC[C@@H](C(=O)N2CCC[C@H]2C(=O)N[C@@H](CC(C)C)C(=O)NCC(N)=O)NC(=O)[C@H](CC(N)=O)NC(=O)[C@H]([C@@H](C)O)NC1=O` (H-CYITNCPLG-NH2; disulfide 1-6) are 500, 923 U/mg, 0.43 U/mg, 1.8 U/mg and 1480 U/mg.
Take `CC[C@H](C)[C@@H]1NC(=O)[C@H](Cc2ccc(O)cc2)NC(=O)[C@@H](N)CSSC[C@@H](C(=O)NCC(=O)N[C@@H](CC(C)C)C(=O)NCC(N)=O)NC(=O)[C@H](CC(N)=O)NC(=O)[C@H](CCC(N)=O)NC1=O` (H-CYIQNCGLG-NH2; disulfide 1-6): the Ratio in series [1] stood at 6500. Moreover, the Activity in series [2] is given as 65 U/mg; in series [3], 0.3 U/mg; in series [4] it was 0.01 U/mg; in series [5], 224 U/mg.
As for `CC[C@H](C)[C@@H]1NC(=O)[C@H](Cc2ccc(O)cc2)NC(=O)[C@@H](N)CSSC[C@@H](C(=O)NCC(=O)N[C@@H](CC(C)C)C(=O)NCC(N)=O)NC(=O)[C@H](CC(N)=O)NC(=O)[C@H]([C@@H](C)O)NC1=O` (H-CYITNCGLG-NH2; disulfide 1-6), in series [1], the Ratio is given as 135000. For the same compound, the results for the Activity in series [2], in series [4] and in series [5] were 175 U/mg, 0.001 U/mg and 8.6 U/mg, respectively.
The corresponding values for `CC[C@H](C)[C@@H]1NC(=O)[C@H](Cc2ccc(O)cc2)NC(=O)[C@H](O)CSSC[C@@H](C(=O)NCC(=O)N[C@@H](CC(C)C)C(=O)NCC(N)=O)NC(=O)[C@H](CC(N)=O)NC(=O)[C@H]([C@@H](C)O)NC1=O` (YITNCGLG-NH2; linker N-5 via X1) are 7000, 337 U/mg, 0.048 U/mg and 50 U/mg.
`CC[C@H](C)[C@@H]1NC(=O)[C@H](Cc2ccc(O)cc2)NC(=O)[C@H](O)CSSC[C@@H](C(=O)N2CCC[C@H]2C(=O)N[C@@H](CC(C)C)C(=O)NCC(N)=O)NC(=O)[C@H](CC(N)=O)NC(=O)[C@H](CCC(N)=O)NC1=O` (YIQNCPLG-NH2; linker N-5 via X1): the Ratio in series [1] is given as 40. Besides, the Activity in series [2] came to 1275 U/mg; in series [3] it was 14.7 U/mg; in series [4], 16.6 U/mg; in series [5], 1778 U/mg.
